Activity calls are given as the source filed them. The rule behind the calls is not given here.
Assays:
[1] = molecular target: T1, Cruzipain (Trypanosoma cruzi, UniProt P25779); test: Inhibition of Trypanosoma cruzi cruzain after 15 mins
In short: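 Cruzain at 1.5 nM final in 100 mM acetate pH 5.5, 5 mM DTT, 0.01% Triton X-100; compounds as serial 2-fold dilutions pin-transferred in DMSO. 15 min room-temperature preincubation, then Z-FR-AMC 2 μM final. Kinetic fluorescence read at ex 340/em 450 nm. Percent inhibition from the first 60 s signal change versus no-enzyme and uninhibited controls (48 wells each).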

[2] = tested on: J774; test: Cytotoxicity against mouse J774 cells at 10 uM; format: cell-based; conditions: j774, 10 µM
In short: (§1)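 Irradiated (1000 rad) J774 macrophages plated overnight and infected 2 h with Y strain T. cruzi trypomastigotes. After parasite removal, cultured in RPMI-1640 with compound (n = 3), medium changed every 48 h, for 27 days. Toxicity to host cells (granulation, detachment, death) scored daily by phase-contrast microscopy at 400×.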

[3] = tested on: Trypanosoma cruzi; test: Antitrypanosomal activity against Trypanosoma cruzi Y trypomastigotes infected in mouse J774 cells at 1 uM after 27 days medium replaced every 48 hrs; format: functional, organism-based
In short: (§2)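 Irradiated (1000 rad) J774 macrophages plated overnight, infected 2 h with Y strain trypomastigotes, parasites removed, then cultured in RPMI-1640 with compound (n = 3); untreated infected and 10 μM K777 controls per experiment. Medium replaced every 48 h over 27 days; daily phase-contrast microscopy (400×) for free trypomastigotes and host toxicity; cultures kept 14 further days to confirm cure.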

[4] = tested on: J774; test: Cytotoxicity against mouse J774 cells at 5 uM; format: cell-based; conditions: j774, 5 µM; in short: as §1
[5] = molecular target: T1, Cruzipain; test: Inhibition of recombinant Trypanosoma cruzi cruzain after 5 mins by spectrofluorimetric analysis
In short: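 Recombinant cruzain at 4 nM (activated procruzain, anion-exchange purified) in 100 mM sodium acetate pH 5.5, 5 mM DTT, 0.001% Triton X-100. Preincubated 5 min at room temperature with compound in DMSO, then Z-Phe-Arg-AMC 10 μM. Fluorescence rate read at ex 355/em 460 nm; DMSO controls; IC50 by curve fitting.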

[6] = Inhibition of recombinant Trypanosoma brucei rhodesain after 5 mins by spectrofluorimetric analysis
In short: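 Recombinant rhodesain, 4 nM, preincubated 5 min at room temperature with compound (DMSO) in 100 mM sodium acetate pH 5.5, 5 mM DTT, 0.001% Triton X-100. Reaction started with 10 μM Z-Phe-Arg-AMC; rate of AMC fluorescence increase read at ex 355/em 460 nm. IC50 from curve fitting; DMSO-only wells as positive control.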

[7] = Inhibition of recombinant Trypanosoma brucei cathepsin B after 5 mins by spectrofluorimetric analysis
In short: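 Recombinant TbCatB at 258 nM in 100 mM sodium acetate pH 5.5, 5 mM DTT, 0.001% Triton X-100, preincubated with compound in DMSO for 5 min at room temperature. Z-Phe-Arg-AMC 10 μM added to start. Rate of fluorescence rise read at ex 355/em 460 nm; DMSO control wells; IC50 from curve fitting.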

[8] = tested on: Trypanosoma cruzi; test: Antitrypanosomal activity against Trypanosoma cruzi Y trypomastigotes infected in mouse J774 cells at 10 uM after 27 days medium replaced every 48 hrs; format: functional, organism-based; in short: as §2
[9] = tested on: Trypanosoma cruzi; test: Antitrypanosomal activity against Trypanosoma cruzi Y trypomastigotes infected in mouse J774 cells at 5 uM after 27 days medium replaced every 48 hrs; format: functional, organism-based; in short: as §2
[10] = organism: Canis familiaris; test: Toxicity in dog; format: organism-based, Canis lupus familiaris; conditions: in vivo
[11] = organism: Rattus norvegicus; test: Toxicity in rat; format: organism-based; conditions: in vivo
[12] = molecular target: T2, Cathepsin K (Homo sapiens, UniProt P43235); test: Inhibition of human Cathepsin K/O2
T2 sequence (P43235 whole entry): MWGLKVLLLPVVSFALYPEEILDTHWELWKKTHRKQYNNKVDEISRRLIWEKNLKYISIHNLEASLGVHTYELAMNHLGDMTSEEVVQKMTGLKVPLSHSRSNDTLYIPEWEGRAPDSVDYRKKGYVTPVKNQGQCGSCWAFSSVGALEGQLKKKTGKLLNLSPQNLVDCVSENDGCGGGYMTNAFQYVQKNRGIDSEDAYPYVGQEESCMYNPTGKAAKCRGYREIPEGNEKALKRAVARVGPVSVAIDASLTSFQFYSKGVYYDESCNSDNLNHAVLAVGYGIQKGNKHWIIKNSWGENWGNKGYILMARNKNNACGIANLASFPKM
In short: (§3)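 Profiling panel run externally as 10-dose, 3-fold serial dilutions of compound. Protease activity followed as a time course of fluorescence increase from a fluorescently labeled peptide substrate. The initial linear slope (signal/min) was analysed.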

[13] = molecular target: Caspase-6 (Homo sapiens, UniProt P55212); test: Inhibition of human Caspase 6; in short: as §3
[14] = molecular target: Cathepsin Z (Homo sapiens, UniProt Q9UBR2); test: Inhibition of human Cathepsin X/Z; in short: as §3
[15] = molecular target: T3, Cathepsin L2 (Homo sapiens, UniProt O60911); test: Inhibition of human Cathepsin V; in short: as §3
T3 sequence (O60911 whole entry): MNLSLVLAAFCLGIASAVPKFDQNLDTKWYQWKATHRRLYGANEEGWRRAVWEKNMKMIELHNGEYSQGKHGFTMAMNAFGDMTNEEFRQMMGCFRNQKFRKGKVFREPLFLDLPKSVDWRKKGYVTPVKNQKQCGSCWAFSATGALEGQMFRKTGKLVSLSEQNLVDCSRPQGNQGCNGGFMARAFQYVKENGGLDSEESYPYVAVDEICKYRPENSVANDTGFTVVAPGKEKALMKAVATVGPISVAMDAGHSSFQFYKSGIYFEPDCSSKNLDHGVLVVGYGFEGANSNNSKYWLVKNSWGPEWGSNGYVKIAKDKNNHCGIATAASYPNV

[16] = molecular target: Tissue-type plasminogen activator (Homo sapiens, UniProt P00750); test: Inhibition of human tPA; in short: as §3
[17] = molecular target: T4, Pro-cathepsin H (Homo sapiens, UniProt P09668); test: Inhibition of human Cathepsin H; in short: as §3
T4 sequence (P09668 whole entry): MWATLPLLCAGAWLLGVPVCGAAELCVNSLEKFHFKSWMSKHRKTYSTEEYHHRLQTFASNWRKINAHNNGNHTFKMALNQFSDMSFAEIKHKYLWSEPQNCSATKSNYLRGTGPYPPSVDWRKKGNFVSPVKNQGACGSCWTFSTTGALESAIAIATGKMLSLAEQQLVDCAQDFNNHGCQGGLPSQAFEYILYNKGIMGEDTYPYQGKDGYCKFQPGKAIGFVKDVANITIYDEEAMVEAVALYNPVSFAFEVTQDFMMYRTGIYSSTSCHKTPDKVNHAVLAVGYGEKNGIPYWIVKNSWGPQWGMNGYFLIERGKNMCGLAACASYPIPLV

[18] = molecular target: T5, Papain (Carica papaya, UniProt P00784); test: Inhibition of papaya papain; in short: as §3
T5 sequence (P00784 whole entry): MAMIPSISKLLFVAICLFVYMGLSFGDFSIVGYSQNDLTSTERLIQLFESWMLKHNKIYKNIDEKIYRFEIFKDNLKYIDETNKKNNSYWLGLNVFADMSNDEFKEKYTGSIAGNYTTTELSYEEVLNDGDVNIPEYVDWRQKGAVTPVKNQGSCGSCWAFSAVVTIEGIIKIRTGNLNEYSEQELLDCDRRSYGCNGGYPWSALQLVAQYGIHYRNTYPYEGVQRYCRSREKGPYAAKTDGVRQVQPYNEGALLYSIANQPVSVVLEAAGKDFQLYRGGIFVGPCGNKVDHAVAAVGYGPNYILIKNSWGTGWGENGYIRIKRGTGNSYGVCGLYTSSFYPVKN

[19] = molecular target: Cathepsin S (Homo sapiens, UniProt P25774); test: Inhibition of human Cathepsin S; in short: as §3
[20] = organism: Mus musculus; test: Toxicity in mouse; format: organism-based; conditions: in vivo
[21] = molecular target: Caspase-14 (Homo sapiens, UniProt P31944); test: Inhibition of human Caspase 14; in short: as §3
[22] = molecular target: Procathepsin L (Homo sapiens, UniProt P07711); test: Inhibition of human Cathepsin L; in short: as §3
[23] = molecular target: Caspase-5 (Homo sapiens, UniProt P51878); test: Inhibition of human Caspase 5; in short: as §3
[24] = molecular target: Caspase-4 (Homo sapiens, UniProt P49662); test: Inhibition of human Caspase 4; in short: as §3
[25] = molecular target: Cathepsin B (Homo sapiens, UniProt P07858); test: Inhibition of human Cathepsin B; in short: as §3

T1 sequence (P25779 whole entry): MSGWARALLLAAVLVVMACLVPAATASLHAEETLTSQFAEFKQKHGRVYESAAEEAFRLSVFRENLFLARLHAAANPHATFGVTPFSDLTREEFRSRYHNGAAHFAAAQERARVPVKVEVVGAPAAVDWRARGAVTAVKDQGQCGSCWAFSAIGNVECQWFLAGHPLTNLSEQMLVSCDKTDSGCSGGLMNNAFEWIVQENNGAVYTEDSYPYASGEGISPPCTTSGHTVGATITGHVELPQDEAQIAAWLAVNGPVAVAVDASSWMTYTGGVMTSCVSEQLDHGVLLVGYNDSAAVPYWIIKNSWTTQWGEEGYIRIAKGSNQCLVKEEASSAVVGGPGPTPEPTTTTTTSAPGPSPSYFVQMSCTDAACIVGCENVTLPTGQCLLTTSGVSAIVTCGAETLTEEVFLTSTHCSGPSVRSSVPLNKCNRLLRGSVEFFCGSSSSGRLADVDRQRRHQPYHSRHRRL
Procathepsin L, sequence (P07711 whole entry): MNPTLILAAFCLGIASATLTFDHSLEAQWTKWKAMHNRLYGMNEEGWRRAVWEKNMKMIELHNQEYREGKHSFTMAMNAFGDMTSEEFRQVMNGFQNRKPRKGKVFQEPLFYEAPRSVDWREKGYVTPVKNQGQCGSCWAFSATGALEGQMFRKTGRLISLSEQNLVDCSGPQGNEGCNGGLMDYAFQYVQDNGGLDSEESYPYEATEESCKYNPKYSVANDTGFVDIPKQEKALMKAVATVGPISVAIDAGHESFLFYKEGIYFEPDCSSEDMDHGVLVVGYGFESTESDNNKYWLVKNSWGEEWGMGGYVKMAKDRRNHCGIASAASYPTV
Caspase-6, sequence (P55212 24-179 limits assumed): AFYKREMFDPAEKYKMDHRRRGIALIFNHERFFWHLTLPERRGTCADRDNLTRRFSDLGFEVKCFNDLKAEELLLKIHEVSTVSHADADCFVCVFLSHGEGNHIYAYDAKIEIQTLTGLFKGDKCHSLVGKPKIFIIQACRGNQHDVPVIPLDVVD
Caspase-6, sequence (P55212 194-293 limits assumed): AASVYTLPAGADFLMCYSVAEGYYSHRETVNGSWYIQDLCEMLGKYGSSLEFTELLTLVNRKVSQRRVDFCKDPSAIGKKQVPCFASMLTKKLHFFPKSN
Cathepsin Z, sequence (Q9UBR2 whole entry): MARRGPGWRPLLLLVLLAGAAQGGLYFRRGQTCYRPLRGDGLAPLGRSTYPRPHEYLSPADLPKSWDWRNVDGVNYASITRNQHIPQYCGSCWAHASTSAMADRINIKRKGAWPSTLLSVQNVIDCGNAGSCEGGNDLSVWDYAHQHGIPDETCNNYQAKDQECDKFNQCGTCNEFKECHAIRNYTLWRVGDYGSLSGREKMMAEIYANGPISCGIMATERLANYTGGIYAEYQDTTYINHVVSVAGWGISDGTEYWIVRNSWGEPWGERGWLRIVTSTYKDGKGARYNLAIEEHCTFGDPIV
Caspase-14, sequence (P31944 6-146 limits assumed): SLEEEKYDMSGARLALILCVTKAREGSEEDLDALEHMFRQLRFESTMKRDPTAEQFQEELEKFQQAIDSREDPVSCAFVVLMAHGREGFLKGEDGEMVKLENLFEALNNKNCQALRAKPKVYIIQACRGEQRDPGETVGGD
Caspase-14, sequence (P31944 153-242 limits assumed): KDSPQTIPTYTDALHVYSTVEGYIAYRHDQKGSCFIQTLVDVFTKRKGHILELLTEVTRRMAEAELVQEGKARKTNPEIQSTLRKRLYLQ
Tissue-type plasminogen activator, sequence (P00750 whole entry): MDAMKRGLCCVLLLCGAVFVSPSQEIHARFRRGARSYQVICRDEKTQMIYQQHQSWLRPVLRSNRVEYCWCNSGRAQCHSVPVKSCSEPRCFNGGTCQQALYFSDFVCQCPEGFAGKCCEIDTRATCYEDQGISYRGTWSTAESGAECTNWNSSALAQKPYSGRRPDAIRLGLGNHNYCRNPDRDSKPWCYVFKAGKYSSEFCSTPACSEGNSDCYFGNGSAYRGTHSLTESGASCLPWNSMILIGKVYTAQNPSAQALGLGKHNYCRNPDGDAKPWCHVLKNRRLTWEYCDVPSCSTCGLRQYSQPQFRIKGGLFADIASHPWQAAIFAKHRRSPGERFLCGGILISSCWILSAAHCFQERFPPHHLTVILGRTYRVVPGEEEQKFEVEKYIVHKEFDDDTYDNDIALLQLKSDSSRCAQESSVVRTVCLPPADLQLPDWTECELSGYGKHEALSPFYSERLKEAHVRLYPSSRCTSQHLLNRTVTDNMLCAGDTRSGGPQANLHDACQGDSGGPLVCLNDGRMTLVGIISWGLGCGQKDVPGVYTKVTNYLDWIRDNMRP
Cathepsin S, sequence (P25774 whole entry): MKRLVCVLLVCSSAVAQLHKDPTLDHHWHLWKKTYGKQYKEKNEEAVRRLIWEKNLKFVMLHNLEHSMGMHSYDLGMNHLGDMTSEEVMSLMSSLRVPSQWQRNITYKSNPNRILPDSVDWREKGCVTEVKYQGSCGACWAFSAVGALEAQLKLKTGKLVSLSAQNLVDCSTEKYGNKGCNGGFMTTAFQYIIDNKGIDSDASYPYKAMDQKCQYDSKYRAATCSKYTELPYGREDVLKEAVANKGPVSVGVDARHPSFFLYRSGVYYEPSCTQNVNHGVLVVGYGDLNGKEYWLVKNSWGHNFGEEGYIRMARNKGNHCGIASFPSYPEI
Caspase-5, sequence (P51878 137-327 limits assumed): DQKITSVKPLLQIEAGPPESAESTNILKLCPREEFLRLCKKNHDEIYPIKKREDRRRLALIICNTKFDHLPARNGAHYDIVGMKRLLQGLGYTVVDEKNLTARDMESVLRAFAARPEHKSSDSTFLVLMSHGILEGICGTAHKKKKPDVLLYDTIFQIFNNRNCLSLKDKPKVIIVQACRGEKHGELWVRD
Caspase-5, sequence (P51878 347-434 limits assumed): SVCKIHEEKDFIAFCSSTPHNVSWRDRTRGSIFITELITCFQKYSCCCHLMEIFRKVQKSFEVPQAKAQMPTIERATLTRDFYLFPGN
Caspase-4, sequence (P49662 81-270 limits assumed): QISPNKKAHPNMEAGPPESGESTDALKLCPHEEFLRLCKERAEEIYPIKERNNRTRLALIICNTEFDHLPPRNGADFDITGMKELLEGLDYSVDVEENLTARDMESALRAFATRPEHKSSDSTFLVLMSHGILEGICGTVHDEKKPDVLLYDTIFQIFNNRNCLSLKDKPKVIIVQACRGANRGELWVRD
Caspase-4, sequence (P49662 290-377 limits assumed): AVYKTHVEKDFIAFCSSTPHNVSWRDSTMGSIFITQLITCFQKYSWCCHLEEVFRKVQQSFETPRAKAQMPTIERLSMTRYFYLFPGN

SMILES	IC50 ([1]; read-out: IC50) [nM]	IC50 [5] [nM]	IC50 [6] [nM]	IC50 [7] [nM]	also measured
CCCNc1nc(C#N)nc(Nc2ccccc2)n1	790				
N#Cc1nc(Nc2cccc(Br)c2)nc(NC2CCCC2)n1	100	2	6	> 100000	Activity [2]: Toxic; Activity [3]: inactive; Activity [4]: Toxic
N#Cc1nc(NC2CCCC2)c2ncn(-c3cc(F)cc(F)c3)c2n1	316				
CCNc1nc(C#N)nc(Nc2ccccc2)n1	710				
CCn1cnc2c(Nc3cccc(Cl)c3)nc(C#N)nc21	18	0.4	10	> 100000	Activity [8]: inactive
N#Cc1nc(Nc2cc(F)cc(F)c2)c2ncn(C3CCCC3)c2n1	18				
N#Cc1nc(Nc2ccccc2)nc(NC2CCCCC2)n1	1410				
N#Cc1nc(Nc2cccc(C(F)(F)F)c2)nc(NC2CCCC2)n1		40	70	> 10000	Activity [2]: Toxic; IC50 [1]: Not Active; Activity [3]: inactive; Activity [9]: inactive
N#Cc1nc(Nc2cccc(F)c2)nc(NC2CCCC2)n1	79	10	20	> 1000	
N#Cc1nc(Nc2ccccc2)nc(NC2CCCC2)n1	710				
CC(C)Nc1nc(C#N)nc(Nc2ccccc2)n1	890				
N#Cc1nc(Nc2cccc(Cl)c2)nc(NC2CCCC2)n1	79	2	6	> 100000	Activity [10]: Non-toxic; Activity [2]: Toxic; Activity [11]: Non-toxic; IC50 [12]: 17.4 nM; IC50 [13]: 5130 nM; IC50 [14]: 6460 nM; IC50 [15]: 832 nM; Activity [3]: inactive; IC50 [16]: 851 nM; IC50 [17]: 14500 nM; IC50 [18]: 513 nM; IC50 [19]: 6460 nM; Activity [20]: Non-toxic; IC50 [21]: 14100 nM; IC50 [22]: 309 nM; Activity [9]: inactive
N#Cc1nc(Nc2cccc(-c3ccccc3)c2)nc(NC2CCCC2)n1	2240	50	30	> 10000	Activity [2]: Toxic; Activity [3]: inactive; Activity [9]: inactive
N#Cc1nc(Nc2cc(F)cc(F)c2)nc(NC2CCCC2)n1	63	4	5	4000	Activity [10]: Non-toxic; Activity [2]: Toxic; Activity [11]: Non-toxic; IC50 [12]: 20.4 nM; IC50 [13]: 3550 nM; IC50 [14]: 3160 nM; IC50 [15]: 182 nM; Activity [3]: inactive; IC50 [16]: 1290 nM; IC50 [17]: 16200 nM; IC50 [23]: 13500 nM; IC50 [18]: 389 nM; Activity [4]: Toxic; IC50 [24]: 8130 nM; IC50 [19]: 5620 nM; Activity [20]: Non-toxic; IC50 [25]: 10000 nM; IC50 [21]: 9120 nM; IC50 [22]: 204 nM
N#Cc1nc(NCC2CC2)nc(Nc2ccccc2)n1	890				
CNc1nc(C#N)nc(Nc2ccccc2)n1	1260				

SMILES	IC50 ([1]; read-out: IC50) [nM]	IC50 [5] [nM]	IC50 [6] [nM]	IC50 [7] [nM]	also measured
CC(C)CNc1nc(C#N)nc(Nc2ccccc2)n1	890				
CCNc1nc(C#N)nc2c1ncn2-c1cccc(Cl)c1	63				
CCOc1nc(C#N)nc(N2CCCCC2)n1		90	300	> 1000	
N#Cc1nc(NCC(F)F)nc(Nc2cc(F)cc(F)c2)n1	25	1	< 6	1000	
CCCCNc1nc(C#N)nc(Nc2ccccc2)n1	890				
N#Cc1nc(NCC(F)F)c2ncn(-c3cc(F)cc(F)c3)c2n1	50				
N#Cc1nc(Nc2ccc(Br)cc2)nc(NC2CCCC2)n1	1120	60	100	> 10000	
N#Cc1nc(Nc2cc(Cl)cc(Cl)c2)nc(NC2CCCC2)n1	398	10	30	> 10000	Activity [2]: Toxic; Activity [3]: inactive; Activity [9]: inactive
N#Cc1nc(NCCCCO)nc(Nc2ccccc2)n1	890				
Cc1cccc(Nc2nc(C#N)nc(NC3CCCC3)n2)c1	126	30	50	6000	Activity [2]: Toxic; Activity [3]: inactive; Activity [9]: inactive
N#Cc1nc(NCCO)nc(Nc2ccccc2)n1	1580				
N#Cc1nc(Nc2cccc([N+](=O)[O-])c2)nc(NC2CCCC2)n1	63	1	8	> 1000	
N#Cc1nc(Nc2ccc(F)cc2)nc(NC2CCCC2)n1	126	30	40	> 1000	
N#Cc1nc(NCC(F)F)c2ncn(-c3cccc(Cl)c3)c2n1	71				
N#Cc1nc(Nc2cccc(Cl)c2)c2ncn(C3CCCC3)c2n1	40	0.3	< 6	> 10000	Activity [8]: inactive
